Assay results as given in ChEMBL document CHEMBL1124869, “Synthesis and anti-HIV activity of several 2'-fluoro-containing pyrimidine nucleosides” (J Med Chem, 1990).
Converted amounts (≈) assume the structure as drawn. “And” between values parts separate entries of the source, which are not always exact repeats. Equal entries are not always repeated. Values belong to the molecule of their own block, whether it stands above or below them.

Experiments:
CCRF-CEM [1] = assay: Cellular toxicity was measured in CEM cells after 8 days.50 tissue culture infectious doses were used.; assay type: functional, Homo sapiens
CCRF-CEM [2] = assay: Antiviral test was performed against HIV (LAV strain) on CEM cells using 50 tissue culture infectious units.; assay type: functional; details: Homo sapiens, read-out: ID50 (the source's name)
In short: (§1)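 CEM-SS T cells infected with HIV-1 LAV strain. Inoculum was 50 or 30 tissue culture infectious units, depending on the assay. Viral replication was read as p24 core antigen in the culture supernatant by sandwich ELISA. Activity is expressed as 50% inhibitory dose (ID50) and 50% tissue culture inhibitory dose (TCID50).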

CCRF-CEM [3] = assay: Antiviral test was performed against HIV (LAV strain) on CEM cells using 30 tissue culture infectious units; assay type: functional, Homo sapiens; in short: as §1
CCRF-CEM [4] = assay: (§2) Antiviral test was performed against HIV (LAV strain) on CEM cells using 30 tissue culture infectious units. T; assay type: functional, Homo sapiens; in short: as §1
Homo sapiens [5] = species: Homo sapiens; assay: Bone marrow toxicity was measured against human colony forming units-granulocyte monocyte (CFU-GM), concentration is 1.0 uM
In short: (§3)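 Colony formation by normal human granulocyte-monocyte progenitors (CFU-GM) was scored in the presence of 0.1, 1.0 or 10.0 μM drug. Results are given as percent colony survival relative to control, mean ± deviation.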

Homo sapiens [6] = species: Homo sapiens; assay: Bone marrow toxicity was measured against human colony forming units-granulocyte monocyte (CFU-GM), concentration is 10.0 uM; in short: as §3
Mo [7] = assay: (§4) In vitro Antiviral activity against MO cell lines; assay type: functional; details: Homo sapiens, read-out: ID50 (the source's name)
In short: (§5)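 Freshly isolated monocyte/macrophage cells were infected with the monocytotropic HIV Pan Data Strain (PDS). Antiviral endpoint was p24 viral antigen.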

Mo [8] = assay: as §4; assay type: functional, Homo sapiens; in short: as §5
PBL [9] = assay: (§6) In vitro Antiviral activity against PBL cell lines; assay type: functional; details: Homo sapiens, read-out: ID50
PBL [10] = assay: as §6; assay type: functional, Homo sapiens
T-cell [11] = assay: (§7) In vitro Antiviral activity against T-cell lines; assay type: functional; details: Homo sapiens, read-out: ID50 (the source's name)
In short: (§8)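 Freshly isolated T cells were stimulated with PHA mitogen and then infected with HIV HTLV-IIIB. Antiviral endpoint was p24 antigen at 10 days postinfection. Cell viability served as the toxicity endpoint.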

T-cell [12] = assay: as §7; assay type: functional, Homo sapiens; in short: as §8
U-937 [13] = assay: (§9) In vitro Antiviral activity against U937 cell lines; assay type: functional; details: Homo sapiens, read-out: ID50 (the source's name)
U-937 [14] = assay: as §9; assay type: functional, Homo sapiens
CCRF-CEM [15] = assay: Cellular toxicity was measured in CEM cells after 8 days; assay type: functional, Homo sapiens
CCRF-CEM [16] = assay: (§10) In vitro antiviral activity against CEM cell lines; assay type: functional, Homo sapiens; in short: as §1
CCRF-CEM [17] = assay: as §2; assay type: functional; details: Homo sapiens, read-out: ID50 (the source's name); in short: as §1
CCRF-CEM [18] = assay: as §10; assay type: functional; details: Homo sapiens, read-out: ID50 (the source's name); in short: as §1
[19] = (§11) In vitro antiviral activity against (monocyte macrophages) cell lines; assay type: functional; details: Homo sapiens; read-out: ID50 (the source's name); in short: as §5
[20] = as §11; assay type: functional, Homo sapiens; in short: as §5
PBL [21] = assay: (§12) In vitro antiviral activity against PBL cell lines; assay type: functional; details: Homo sapiens, read-out: ID50 (the source's name)
PBL [22] = assay: as §12; assay type: functional, Homo sapiens
T-cell [23] = assay: (§13) In vitro antiviral activity against T-cells; assay type: functional; details: Homo sapiens, read-out: ID50 (the source's name); in short: as §8
T-cell [24] = assay: as §13; assay type: functional, Homo sapiens; in short: as §8
U-937 [25] = assay: (§14) In vitro antiviral activity against U937 cell lines; assay type: functional, Homo sapiens
U-937 [26] = assay: as §14; assay type: functional; details: Homo sapiens, read-out: ID50 (the source's name)

SMILES: Cc1cn([C@@H]2O[C@H](CO)[C@@H](N=[N+]=[N-])[C@H]2F)c(=O)[nH]c1=O
cytotoxic concentration in CEM cells (CCRF-CEM [1]): 2.6 µg/mL | IC50 (CCRF-CEM [2]): > 28.5 µg/mL

SMILES: Cc1cn([C@@H]2O[C@H](CO)C[C@H]2F)c(=O)[nH]c1=O
TCID50 (CCRF-CEM [3]): >25 µg/mL | IC50 (CCRF-CEM [2]): > 25 µg/mL

SMILES: Nc1ccn([C@@H]2O[C@H](CO)C=C2F)c(=O)n1
ID50 (CCRF-CEM [4]): 10.9 µg/mL (≈ 48 µM) | IC50 (CCRF-CEM [2]): 1.3 µg/mL (≈ 5.72 µM)

SMILES: Nc1ccn([C@H]2CC[C@@H](CO)O2)c(=O)n1 [ZALCITABINE]
TCID50 (CCRF-CEM [15]): 1.3 µg/mL | IC50 (CCRF-CEM [2]): 0.007 µg/mL (≈ 0.0331 µM)

SMILES: Cc1cn([C@H]2C[C@H](N=[N+]=[N-])[C@@H](CO)O2)c(=O)[nH]c1=O [ZIDOVUDINE]
TCID50 (CCRF-CEM [16]): >3 µg/mL | IC50 (CCRF-CEM [17]): 0.53 µg/mL (≈ 1.98 µM) | IC50 (CCRF-CEM [2]): 0.08 µg/mL (≈ 0.299 µM) | IC50 (CCRF-CEM [18]): 0.03 µg/mL (≈ 0.112 µM) | Toxicity (Homo sapiens [6]): 23.6 | IC50 [19]: 0.1 µg/mL (≈ 0.374 µM) | TCID50 [20]: 10 µg/mL | IC50 (PBL [21]): 0.0003 µg/mL (≈ 0.00112 µM) | TCID50 (PBL [22]): 3 µg/mL | IC50 (T-cell [23]): 0.033 µg/mL (≈ 0.123 µM) | TCID50 (T-cell [24]): 100 µg/mL | TCID50 (U-937 [25]): 7.5 µg/mL | IC50 (U-937 [26]): 0.03 µg/mL (≈ 0.112 µM)

Further lines, with some results ahead:

IC50 (CCRF-CEM [2]): > 25 µg/mL
SMILES: Cc1cn([C@@H]2O[C@H](CO)C=C2F)c(=O)[nH]c1=O
cytotoxic concentration in CEM cells (CCRF-CEM [1]): 9.7 µg/mL

IC50 (CCRF-CEM [2]): 2.3 µg/mL (≈ 10 µM) | IC50 (Mo [7]): 1 µg/mL (≈ 4.36 µM) | IC50 (PBL [9]): < 2 µg/mL | IC50 (T-cell [11]): 0.33 µg/mL (≈ 1.44 µM) | IC50 (U-937 [13]): 0.14 µg/mL (≈ 0.611 µM)
SMILES: Nc1ccn([C@@H]2O[C@H](CO)C[C@@H]2F)c(=O)n1
ID50 (CCRF-CEM [4]): 0.9 µg/mL (≈ 3.93 µM) | cytotoxic concentration in CEM cells (CCRF-CEM [1]): >23 µg/mL and 61.9 µg/mL | Toxicity (Homo sapiens [5]): 37.6 | Toxicity (Homo sapiens [6]): 0 | TCID50 (Mo [8]): 3.3 µg/mL | TCID50 (PBL [10]): 11 µg/mL | TCID50 (T-cell [12]): 10 µg/mL | TCID50 (U-937 [14]): 7.7 µg/mL

IC50 (CCRF-CEM [2]): > 10 µg/mL
SMILES: O=c1ccn(C2OC(CO)CC2F)c(=O)[nH]1 (stereo not drawn)
cytotoxic concentration in CEM cells (CCRF-CEM [1]): 57 µg/mL
